ChEMBL document CHEMBL1629527, “In vitro antifungal activities of bis(alkylpyridinium)alkane compounds against pathogenic yeasts and molds” (Antimicrob Agents Chemother, 2010)
In brackets after ≈: the same amount, converted by molar mass.

Key:
Candida dubliniensis = test: Antifungal activity against Candida dubliniensis after 24 to 72 hrs by broth microdilution method; format: functional
Procedure, shortened: (§1)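 Broth microdilution MIC per CLSI M27-A3 (yeasts) or M38-A2 (molds). RPMI 1640 with L-glutamine, without bicarbonate, buffered to pH 7.0 with 0.165 M MOPS. Final test range for the compounds was 0.175–87.5 μM. Incubation at 35°C with visual reading at 24–72 h. MIC was the lowest concentration giving 100% inhibition versus the growth control (azoles 50% or 100%, by organism). Each isolate was run in duplicate in two independent experiments.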

Clavispora lusitaniae = test: Antifungal activity against Candida lusitaniae after 24 to 72 hrs by broth microdilution method; format: functional; procedure, shortened: as §1
Cryptococcus neoformans = test: Antifungal activity against Cryptococcus neoformans after 24 to 72 hrs by broth microdilution method; format: functional; procedure, shortened: as §1
Candida albicans = test: Antifungal activity against Candida albicans after 24 to 72 hrs by broth microdilution method; format: functional
Procedure, shortened: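 CLSI M27-A3 broth microdilution for yeasts in RPMI 1640 with L-glutamine and no bicarbonate, buffered with 0.165 M MOPS to pH 7.0. Compounds were dissolved in water and tested at 0.175–87.5 μM final, 35°C. MIC was read visually at 24–72 h as 100% inhibition versus growth control. For MFC, 30 μl from clear wells went onto SDA at 35°C for 48–72 h, reading the lowest concentration without colonies. Duplicates, two independent runs.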

Candida parapsilosis = test: Antifungal activity against Candida parapsilosis after 24 to 72 hrs by broth microdilution method; format: functional; settings: Lodderomyces parapsilosis; procedure, shortened: as §1
[1] = test system: Meyerozyma guilliermondii; test: Antifungal activity against Candida guilliermondii after 24 to 72 hrs by broth microdilution method; format: functional; procedure, shortened: as §1
Candida tropicalis = test: Antifungal activity against Candida tropicalis after 24 to 72 hrs by broth microdilution method; format: functional; procedure, shortened: as §1
[2] = test system: Cryptococcus gattii species complex; test: Antifungal activity against Cryptococcus gattii after 24 to 72 hrs by broth microdilution method; format: functional, Cryptococcus bacillisporus; procedure, shortened: as §1
Nakaseomyces glabratus = test: Antifungal activity against Candida glabrata after 24 to 72 hrs by broth microdilution method; format: functional; procedure, shortened: as §1
Pichia kudriavzevii = test: Antifungal activity against Candida krusei after 24 to 72 hrs by broth microdilution method; format: functional; procedure, shortened: as §1

SMILES | MIC (Candida dubliniensis) | MIC50 (Candida dubliniensis) | MIC90 (Candida dubliniensis) | MIC (Clavispora lusitaniae) | MIC50 (Clavispora lusitaniae) | MIC90 (Clavispora lusitaniae) | MIC (Cryptococcus neoformans) | MIC50 (Cryptococcus neoformans) | MIC90 (Cryptococcus neoformans) | MIC (Candida albicans) | MIC50 (Candida albicans) | MIC90 (Candida albicans) | MIC (Candida parapsilosis) | MIC50 (Candida parapsilosis) | MIC90 (Candida parapsilosis) | MIC [1] | MIC50 [1] | MIC90 [1] | MIC (Candida tropicalis) | MIC50 (Candida tropicalis) | further results
CC[C@@H]([C@H](C)O)n1ncn(-c2ccc(N3CCN(c4ccc(OC[C@@H]5CO[C@@](Cn6cncn6)(c6ccc(F)cc6F)C5)cc4)CC3)cc2)c1=O [POSACONAZOLE] | 0.014 µg/mL (≈ 0.02 µM) | 0.008 µg/mL (≈ 0.0114 µM) | 0.03 µg/mL (≈ 0.0428 µM) | 0.015 µg/mL (≈ 0.0214 µM) | 0.016 µg/mL (≈ 0.0228 µM) | 0.03 µg/mL (≈ 0.0428 µM) | 0.07 µg/mL (≈ 0.0999 µM) | 0.06 µg/mL (≈ 0.0856 µM) | 0.125 µg/mL (≈ 0.178 µM) | 0.04 µg/mL (≈ 0.0571 µM) | 0.02 µg/mL (≈ 0.0285 µM) | 0.18 µg/mL (≈ 0.257 µM) | 0.049 µg/mL (≈ 0.0699 µM) | 0.06 µg/mL (≈ 0.0856 µM) | 0.06 µg/mL (≈ 0.0856 µM) | 0.14 µg/mL (≈ 0.2 µM) | 0.125 µg/mL (≈ 0.178 µM) | 0.25 µg/mL (≈ 0.357 µM) | 0.061 µg/mL (≈ 0.087 µM) | 0.06 µg/mL (≈ 0.0856 µM) | MIC90 (Candida tropicalis): 0.25 µg/mL (≈ 0.357 µM); MIC [2]: 0.04 µg/mL (≈ 0.0571 µM); MIC50 [2]: 0.03 µg/mL (≈ 0.0428 µM); MIC90 [2]: 0.06 µg/mL (≈ 0.0856 µM); MIC (Nakaseomyces glabratus): 1.23 µg/mL (≈ 1.76 µM); MIC50 (Nakaseomyces glabratus): 1 µg/mL (≈ 1.43 µM); MIC90 (Nakaseomyces glabratus): 8 µg/mL (≈ 11.4 µM); MIC (Pichia kudriavzevii): 0.18 µg/mL (≈ 0.257 µM); MIC50 (Pichia kudriavzevii): 0.125 µg/mL (≈ 0.178 µM); MIC90 (Pichia kudriavzevii): 0.25 µg/mL (≈ 0.357 µM)
C[C@@H]1[C@H](O)[C@@H](C)/C=C/C=C/C=C/C=C/C=C/C=C/C=C/[C@H](O[C@@H]2O[C@H](C)[C@@H](O)[C@H](N)[C@@H]2O)C[C@@H]2O[C@](O)(C[C@@H](O)C[C@@H](O)[C@H](O)CC[C@@H](O)C[C@@H](O)CC(=O)O[C@H]1C)C[C@H](O)[C@H]2C(=O)O [AMPHOTERICIN B] | 0.1 µg/mL (≈ 0.108 µM) | 0.125 µg/mL (≈ 0.135 µM) | 0.125 µg/mL (≈ 0.135 µM) | 0.12 µg/mL (≈ 0.13 µM) | 0.125 µg/mL (≈ 0.135 µM) | 0.25 µg/mL (≈ 0.271 µM) | 0.19 µg/mL (≈ 0.206 µM) | 0.25 µg/mL (≈ 0.271 µM) | 0.5 µg/mL (≈ 0.541 µM) | 0.2 µg/mL (≈ 0.216 µM) | 0.25 µg/mL (≈ 0.271 µM) | 0.5 µg/mL (≈ 0.541 µM) | 0.28 µg/mL (≈ 0.303 µM) | 0.25 µg/mL (≈ 0.271 µM) | 0.5 µg/mL (≈ 0.541 µM) | 0.15 µg/mL (≈ 0.162 µM) | 0.125 µg/mL (≈ 0.135 µM) | 0.25 µg/mL (≈ 0.271 µM) | 0.22 µg/mL (≈ 0.238 µM) | 0.25 µg/mL (≈ 0.271 µM) | MIC90 (Candida tropicalis): 0.5 µg/mL (≈ 0.541 µM); MIC [2]: 0.19 µg/mL (≈ 0.206 µM); MIC50 [2]: 0.25 µg/mL (≈ 0.271 µM); MIC90 [2]: 0.25 µg/mL (≈ 0.271 µM); MIC (Nakaseomyces glabratus): 0.18 µg/mL (≈ 0.195 µM); MIC50 (Nakaseomyces glabratus): 0.125 µg/mL (≈ 0.135 µM); MIC90 (Nakaseomyces glabratus): 0.25 µg/mL (≈ 0.271 µM); MIC (Pichia kudriavzevii): 0.22 µg/mL (≈ 0.238 µM); MIC50 (Pichia kudriavzevii): 0.25 µg/mL (≈ 0.271 µM); MIC90 (Pichia kudriavzevii): 0.5 µg/mL (≈ 0.541 µM)
CC[C@H](C)C[C@H](C)CCCCCCCCC(=O)N[C@H]1C[C@@H](O)[C@@H](NCCN)NC(=O)[C@@H]2[C@@H](O)CCN2C(=O)[C@H]([C@H](O)CCN)NC(=O)[C@H]([C@H](O)[C@@H](O)c2ccc(O)cc2)NC(=O)[C@@H]2C[C@@H](O)CN2C(=O)[C@H]([C@@H](C)O)NC1=O [CASPOFUNGIN] | 0.07 µg/mL (≈ 0.064 µM) | 0.06 µg/mL (≈ 0.0549 µM) | 0.125 µg/mL (≈ 0.114 µM) | 0.54 µg/mL (≈ 0.494 µM) | 0.5 µg/mL (≈ 0.457 µM) | 1 µg/mL (≈ 0.915 µM) | 8 µg/mL (≈ 7.32 µM) | 8 µg/mL (≈ 7.32 µM) | 8 µg/mL (≈ 7.32 µM) | 0.12 µg/mL (≈ 0.11 µM) | 0.14 µg/mL (≈ 0.128 µM) | 0.27 µg/mL (≈ 0.247 µM) | 0.66 µg/mL (≈ 0.604 µM) | 0.5 µg/mL (≈ 0.457 µM) | 1 µg/mL (≈ 0.915 µM) | 1.15 µg/mL (≈ 1.05 µM) | 1 µg/mL (≈ 0.915 µM) | 2 µg/mL (≈ 1.83 µM) | 0.14 µg/mL (≈ 0.128 µM) | 0.125 µg/mL (≈ 0.114 µM) | MIC90 (Candida tropicalis): 0.25 µg/mL (≈ 0.229 µM); MIC [2]: 8 µg/mL (≈ 7.32 µM); MIC50 [2]: 8 µg/mL (≈ 7.32 µM); MIC90 [2]: 8 µg/mL (≈ 7.32 µM); MIC (Nakaseomyces glabratus): 0.19 µg/mL (≈ 0.174 µM); MIC50 (Nakaseomyces glabratus): 0.125 µg/mL (≈ 0.114 µM); MIC90 (Nakaseomyces glabratus): 0.25 µg/mL (≈ 0.229 µM); MIC (Pichia kudriavzevii): 0.31 µg/mL (≈ 0.284 µM); MIC50 (Pichia kudriavzevii): 0.25 µg/mL (≈ 0.229 µM); MIC90 (Pichia kudriavzevii): 0.5 µg/mL (≈ 0.457 µM)
OC(Cn1cncn1)(Cn1cncn1)c1ccc(F)cc1F [FLUCONAZOLE] | 0.43 µg/mL (≈ 1.4 µM) | 0.25 µg/mL (≈ 0.816 µM) | 0.5 µg/mL (≈ 1.63 µM) | 2.64 µg/mL (≈ 8.62 µM) | 2 µg/mL (≈ 6.53 µM) | 4 µg/mL (≈ 13.1 µM) | 4.59 µg/mL (≈ 15 µM) | 4 µg/mL (≈ 13.1 µM) | 16 µg/mL (≈ 52.2 µM) | 1.15 µg/mL (≈ 3.75 µM) | 0.5 µg/mL (≈ 1.63 µM) | 16 µg/mL (≈ 52.2 µM) | 2.14 µg/mL (≈ 6.99 µM) | 2 µg/mL (≈ 6.53 µM) | 4 µg/mL (≈ 13.1 µM) | 7.46 µg/mL (≈ 24.4 µM) | 4 µg/mL (≈ 13.1 µM) | 16 µg/mL (≈ 52.2 µM) | 1.41 µg/mL (≈ 4.6 µM) | 1 µg/mL (≈ 3.27 µM) | MIC90 (Candida tropicalis): 4 µg/mL (≈ 13.1 µM); MIC [2]: 4 µg/mL (≈ 13.1 µM); MIC50 [2]: 4 µg/mL (≈ 13.1 µM); MIC90 [2]: 8 µg/mL (≈ 26.1 µM); MIC (Nakaseomyces glabratus): 32 µg/mL (≈ 104 µM); MIC50 (Nakaseomyces glabratus): 16 µg/mL (≈ 52.2 µM); MIC90 (Nakaseomyces glabratus): 256 µg/mL (≈ 836 µM); MIC (Pichia kudriavzevii): 84.5 µg/mL (≈ 276 µM); MIC50 (Pichia kudriavzevii): 64 µg/mL (≈ 209 µM); MIC90 (Pichia kudriavzevii): 128 µg/mL (≈ 418 µM)
C[C@@H](c1ncncc1F)[C@](O)(Cn1cncn1)c1ccc(F)cc1F [VORICONAZOLE] | 0.011 µg/mL (≈ 0.0315 µM) | 0.008 µg/mL (≈ 0.0229 µM) | 0.016 µg/mL (≈ 0.0458 µM) | 0.02 µg/mL (≈ 0.0573 µM) | 0.03 µg/mL (≈ 0.0859 µM) | 0.16 µg/mL (≈ 0.458 µM) | 0.04 µg/mL (≈ 0.115 µM) | 0.03 µg/mL (≈ 0.0859 µM) | 0.125 µg/mL (≈ 0.358 µM) | 0.04 µg/mL (≈ 0.115 µM) | 0.01 µg/mL (≈ 0.0286 µM) | 0.17 µg/mL (≈ 0.487 µM) | 0.043 µg/mL (≈ 0.123 µM) | 0.06 µg/mL (≈ 0.172 µM) | 0.06 µg/mL (≈ 0.172 µM) | 0.124 µg/mL (≈ 0.355 µM) | 0.125 µg/mL (≈ 0.358 µM) | 0.25 µg/mL (≈ 0.716 µM) | 0.07 µg/mL (≈ 0.2 µM) | 0.125 µg/mL (≈ 0.358 µM) | MIC90 (Candida tropicalis): 0.25 µg/mL (≈ 0.716 µM); MIC [2]: 0.05 µg/mL (≈ 0.143 µM); MIC50 [2]: 0.06 µg/mL (≈ 0.172 µM); MIC90 [2]: 0.06 µg/mL (≈ 0.172 µM); MIC (Nakaseomyces glabratus): 0.41 µg/mL (≈ 1.17 µM); MIC50 (Nakaseomyces glabratus): 0.25 µg/mL (≈ 0.716 µM); MIC90 (Nakaseomyces glabratus): 4 µg/mL (≈ 11.5 µM); MIC (Pichia kudriavzevii): 0.41 µg/mL (≈ 1.17 µM); MIC50 (Pichia kudriavzevii): 0.25 µg/mL (≈ 0.716 µM); MIC90 (Pichia kudriavzevii): 1 µg/mL (≈ 2.86 µM)
